Measurements: PubChem BioAssay AID588810 (Broad Institute, 2011)
“And” between values parts separate entries of the source, which are not always exact repeats. Identical values can stand only once. Records with an inconclusive call do not appear. The source made the active and inactive calls.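 How the source made its calls: active means rising curve reaching 40% of the stimulating control's effect at or below the top valid tested dose; inconclusive means flat curve between 30 and 70% of control, or poor fit; inactive means falling curves and all the rest.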

Molecular target: Scavenger receptor class B member 1 (Mus musculus) (UniProt Q61009)
Test: increase of Alexa488-HDL binding at mSR-BI cells – ldlA[mSR-BI] cells, powder samples, set 2, orthogonal assay for SR-BI HDL uptake inhibitor project, dose response (AID 588810)
Conditions: ldlA[mSR-BI] CHO cells, Alexa488-HDL binding fluorescence, 3 h
In short: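 Benchmarks: BLT-1 at 1 µM as positive control; system: mouse SR-BI-expressing ldlA CHO cells; buffer or medium: F12, 0.5% BSA, 25 mM HEPES pH 7.4; signal: bottom-read fluorescence after two PBS washes; compound dosing: dose series of compound; schedule: cells seeded one day ahead, 3 h HDL-compound exposure at 37 °C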

Sequence of Scavenger receptor class B member 1 (Mus musculus) (Q61009 whole entry, looked up): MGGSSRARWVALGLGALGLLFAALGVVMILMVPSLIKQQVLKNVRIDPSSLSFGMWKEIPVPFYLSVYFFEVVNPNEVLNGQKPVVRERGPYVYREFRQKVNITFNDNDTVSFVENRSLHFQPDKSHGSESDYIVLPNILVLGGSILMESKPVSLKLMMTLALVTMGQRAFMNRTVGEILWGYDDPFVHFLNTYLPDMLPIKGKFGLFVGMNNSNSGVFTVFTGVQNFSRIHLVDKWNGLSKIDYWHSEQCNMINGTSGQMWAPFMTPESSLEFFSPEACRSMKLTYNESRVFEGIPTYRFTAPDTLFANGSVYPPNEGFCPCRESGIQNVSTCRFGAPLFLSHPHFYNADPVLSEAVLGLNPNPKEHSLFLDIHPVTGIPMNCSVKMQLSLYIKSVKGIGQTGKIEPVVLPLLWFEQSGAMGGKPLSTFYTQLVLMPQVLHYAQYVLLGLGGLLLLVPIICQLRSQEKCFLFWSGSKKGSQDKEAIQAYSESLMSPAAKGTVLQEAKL

SMILES	AC40
CCC(=O)Nc1ccc(-c2csc(NC(=O)c3cccc(OC)c3)n2)cc1	347 nM
CCC(=O)N1CC(C)(C)c2cc(-c3csc(NC(=O)c4ccco4)n3)ccc21	57.1 nM
CC(=O)N1CCc2cc(-c3nc(NC(=O)c4cccc(OC(F)(F)F)c4)sc3C)ccc21	488 nM
COc1ccc(-c2nnn(CC(=O)N(CC(=O)N(C)C3CCCC3)C3CCCCC3)n2)cc1OC	4950 nM
COc1cc(OC)cc(C(=O)Nc2nc(-c3ccc4c(c3)CCN4C(=O)CN(C)C)cs2)c1	232 nM
CCC(=O)N1CCc2cc(-c3csc(NC(=O)c4ccco4)n3)ccc21	312 nM and 2270 nM
CCC(=O)N1CCc2cc(-c3csc(NC(=O)c4cc5ccccc5o4)n3)ccc21	1580 nM
Cc1ccc2oc(-c3cccc(NC(=O)c4cc(-n5cnnc5)ccc4Cl)c3)nc2c1	> 80000 nM (inactive)
COc1ccc(-c2nnn(CC(=O)N(CC(=O)N3CCCCC3)C3CCCCC3)n2)cc1OC	11800 nM
CCC(=O)N1CCc2cc(-c3csc(NC(=O)c4cccc(OC)c4)n3)ccc21	454 nM
CCC(=O)N1CCc2cc(-c3csc(NC(=O)c4ccc(F)c(OC)c4)n3)ccc21	358 nM
COC(=O)N1CCc2cc(-c3csc(NC(=O)c4cc(OC)cc(OC)c4)n3)ccc21	324 nM
CCNC(=O)N1CCc2cc(-c3csc(NC(=O)c4cc(OC)cc(OC)c4)n3)ccc21	12.7 nM
COc1ccc(-c2nc(CC(=O)N(C3CCCCC3)C(C)C(=O)NC3CCCC3)co2)cc1OC (stereo not drawn)	1360 nM
CC(C(=O)NC1CCCC1)N(C(=O)Cn1nnc(-c2ccc3c(c2)OCO3)n1)C1CCCCC1 (stereo not drawn)	214 nM
CCC(=O)N1CCc2cc(-c3csc(NCc4cc(OC)cc(OC)c4)n3)ccc21	912 nM
COc1cc(OC)cc(C(=O)Nc2nc(-c3ccc4c(c3)CCN4C(C)=O)cs2)c1	371 nM

SMILES	AC40
C[C@H](C(=O)NC1CCCC1)N(C(=O)Cn1nnc(-c2ccc3c(c2)OCO3)n1)C1CCCCC1	169 nM
COc1c(NC(=O)C(=O)c2ccc(OCCN3CCOCC3)c3ccccc23)cc(C(C)(C)C)cc1NS(C)(=O)=O	1640 nM
O=C(CN(C(=O)Cn1nnc(-c2ccc3c(c2)OCO3)n1)C1CCCCC1)NC1CCCC1	337 nM
CCC(=O)N1CCc2cc(-c3csc(NC(=O)c4cc(OC)cc(OC)c4)n3)ccc21	382 nM
C[C@@H]1CN([C@H](C)CO)C(=O)c2cc(NC(=O)Cc3cn(C)c4ccccc34)ccc2O[C@H]1CN(C)S(=O)(=O)c1ccc(Cl)cc1	73.3 nM
COc1cc(OC)cc(C(=O)Nc2nc(-c3ccc4c(c3)CCN4C(=O)OC(C)(C)C)cs2)c1	24.5 nM
COc1ccc(-c2nnn(CC(=O)N(C3CCCCC3)C(C)C(=O)NC3CCCC3)n2)cc1OC (stereo not drawn)	437 nM
CCC(=O)N1CCc2cc(-c3csc(NC(=O)c4cccc(OC(F)(F)F)c4)n3)ccc21	943 nM
C[C@@H](C(=O)NC1CCCC1)N(C(=O)Cn1nnc(-c2ccc3c(c2)OCO3)n1)C1CCCCC1	4690 nM
CCC(=O)n1ccc2cc(-c3csc(NC(=O)c4cc(OC)cc(OC)c4)n3)ccc21	672 nM
CCC(=O)N1CCc2cc(-c3csc(NC(=O)c4cc(OC)c(OC)c(OC)c4)n3)ccc21	22.2 nM
COc1ccc(-c2cc(CC(=O)N(C3CCCCC3)C(C)C(=O)NC3CCCC3)no2)cc1OC (stereo not drawn)	145 nM
CCC(=O)N1CC(C)(C)c2cc(-c3csc(NC(=O)c4cc(OC)cc(OC)c4)n3)ccc21	6.07 nM
COCC(=O)N1CCc2cc(-c3csc(NC(=O)c4cc(OC)cc(OC)c4)n3)ccc21	21.8 nM
O=C(Nc1nc(-c2ccc3c(c2)CCN3)cs1)c1ccco1	295 nM
COc1ccc(-c2nnn(CC(=O)N(CC(=O)NC3CCCC3)C3CCCCC3)n2)cc1OC	231 nM
